Reference: ChEMBL document CHEMBL3352189 (J Med Chem, 2014)
The source made the active and inactive calls. The calls are words filed in the database; no cut-off is given here.

How the values were obtained:
[1] = molecular target: Epidermal growth factor receptor (Homo sapiens) (UniProt P00533); experiment: Displacement of [125I]EGF from human EGFR at 10 uM
[2] = molecular target: T1, Glutamate NMDA receptor (Rattus norvegicus) (UniProt P35439+Q00959+Q00960+Q00961+Q62645+Q8VHN2+Q9R1M7); experiment: Displacement of [3H]TCP from rat NMDA receptor phencyclidine binding site binding site at 10 uM; assay type: protein-complex assay
Rattus norvegicus [3] = species: Rattus norvegicus; experiment: Displacement of radioligand from rat sodium channel site 2 at 10 uM
[4] = Plasma concentration in C57BL/6 mouse at 5 mg/kg, ip administered as single dose measured after 20 mins by LC/MS analysis based RACE assay; assay type: ADME, organism-based; set-up: dose 5 mg/kg, route intraperitoneal
In short: (§1)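 Single intraperitoneal dose of 1, 5 or 10 mg/kg given to C57BL/6 mice, 3 mice per dose and time point, with a vehicle-control cohort. Plasma was sampled at 20 and 120 min post-dose and drug level measured by LC/MS. Each time point averaged two injections (<20% difference); values are means ± standard deviation in μM.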

Rattus norvegicus [5] = species: Rattus norvegicus; experiment: Displacement of [3H]kainic acid from rat kainate receptor at 10 uM
[6] = test system: Venezuelan equine encephalitis virus; experiment: Antiviral activity against Venezuelan equine encephalitis virus TrD infected in Vero 76 cells assessed as reduction in viral titer at 0.5 uM by crystal violet staining based microplaque assay relative to untreated control; assay type: functional, organism-based
[7] = molecular target: Adenosine receptor A1 (Homo sapiens) (UniProt P30542); experiment: Displacement of [3H]DPCPX from human adenosine A1 receptor at 10 uM
Adenosine receptor A1 (Homo sapiens), sequence (P30542 whole entry): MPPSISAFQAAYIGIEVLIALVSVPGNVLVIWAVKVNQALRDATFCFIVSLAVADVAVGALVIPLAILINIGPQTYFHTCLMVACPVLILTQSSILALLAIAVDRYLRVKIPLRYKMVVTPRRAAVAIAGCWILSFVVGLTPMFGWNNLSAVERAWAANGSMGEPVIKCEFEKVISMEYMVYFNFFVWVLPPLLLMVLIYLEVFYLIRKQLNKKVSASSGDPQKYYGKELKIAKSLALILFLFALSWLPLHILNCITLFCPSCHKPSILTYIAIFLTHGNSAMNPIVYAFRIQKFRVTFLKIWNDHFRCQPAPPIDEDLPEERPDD

[8] = molecular target: Estrogen receptor (Homo sapiens) (UniProt P03372); experiment: Displacement of [3H]estradiol from human ERalpha at 10 uM
[9] = molecular target: Platelet-activating factor receptor (Homo sapiens) (UniProt P25105); experiment: Displacement of [3H]PAF from human PAF receptor at 10 uM
Platelet-activating factor receptor (Homo sapiens), sequence (P25105 whole entry): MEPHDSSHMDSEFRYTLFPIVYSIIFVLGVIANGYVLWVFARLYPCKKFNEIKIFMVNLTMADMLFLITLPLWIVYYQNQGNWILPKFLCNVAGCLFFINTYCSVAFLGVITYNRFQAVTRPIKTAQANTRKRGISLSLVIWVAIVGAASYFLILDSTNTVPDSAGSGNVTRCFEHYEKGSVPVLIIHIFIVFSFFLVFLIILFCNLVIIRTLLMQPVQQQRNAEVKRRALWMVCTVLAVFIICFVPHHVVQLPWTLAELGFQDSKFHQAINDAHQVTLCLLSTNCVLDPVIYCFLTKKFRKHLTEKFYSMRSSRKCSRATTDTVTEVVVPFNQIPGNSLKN

[10] = molecular target: Beta-2 adrenergic receptor (Homo sapiens) (UniProt P07550); experiment: Displacement of [3H]CGP-12177 from human adrenergic beta2 receptor at 10 uM
Beta-2 adrenergic receptor (Homo sapiens), sequence (P07550 whole entry, looked up): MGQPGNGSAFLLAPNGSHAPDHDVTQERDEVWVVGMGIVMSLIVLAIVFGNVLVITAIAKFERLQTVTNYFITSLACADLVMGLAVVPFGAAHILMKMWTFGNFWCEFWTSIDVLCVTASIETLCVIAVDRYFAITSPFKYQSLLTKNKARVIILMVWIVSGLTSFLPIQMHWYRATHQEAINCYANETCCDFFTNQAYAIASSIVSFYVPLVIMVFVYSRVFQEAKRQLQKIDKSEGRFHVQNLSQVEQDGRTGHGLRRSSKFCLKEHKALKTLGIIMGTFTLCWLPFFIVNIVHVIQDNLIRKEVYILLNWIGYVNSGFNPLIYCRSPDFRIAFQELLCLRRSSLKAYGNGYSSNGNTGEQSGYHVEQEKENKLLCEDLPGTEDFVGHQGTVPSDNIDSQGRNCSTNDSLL

[11] = molecular target: 5-hydroxytryptamine receptor 1A (Homo sapiens) (UniProt P08908); experiment: Displacement of [3H]8-OH-DPAT from human 5HT1A receptor at 10 uM
5-hydroxytryptamine receptor 1A (Homo sapiens), sequence (P08908 whole entry): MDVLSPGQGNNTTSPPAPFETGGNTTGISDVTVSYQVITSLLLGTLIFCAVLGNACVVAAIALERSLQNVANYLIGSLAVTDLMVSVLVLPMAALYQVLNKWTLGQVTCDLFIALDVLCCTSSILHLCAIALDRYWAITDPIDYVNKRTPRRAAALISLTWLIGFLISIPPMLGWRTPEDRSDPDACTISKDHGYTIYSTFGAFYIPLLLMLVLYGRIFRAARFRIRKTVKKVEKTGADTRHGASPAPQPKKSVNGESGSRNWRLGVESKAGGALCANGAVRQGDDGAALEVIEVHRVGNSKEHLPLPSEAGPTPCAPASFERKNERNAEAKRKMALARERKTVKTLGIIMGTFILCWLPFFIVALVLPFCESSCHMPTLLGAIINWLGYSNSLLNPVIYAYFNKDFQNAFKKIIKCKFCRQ

[12] = molecular target: Acetylcholine receptor subunit alpha (Homo sapiens) (UniProt P02708); experiment: Displacement of [125I]alpha-Bungarotoxin from human nAchR alpha1 bungarotoxin binding site at 10 uM
[13] = test system: Venezuelan equine encephalitis virus; experiment: Antiviral activity against Venezuelan equine encephalitis virus TC83 infected in Vero 76 cells assessed as reduction in virus-induced cytopathic effect after 2 days by Celltiter-Glo reagent based assay; assay type: functional, organism-based; settings: TC83, Vero 76, 48 h
[14] = molecular target: Mu-type opioid receptor (Homo sapiens) (UniProt P35372); experiment: Displacement of [3H]diprenorphine from human mu opiate receptor at 10 uM
Plasma [15] = experiment: Protein binding in mouse plasma at 1 uM; assay type: ADME, cell-free
Mus musculus [16] = experiment: Toxicity in Venezuelan equine encephalitis virus TC83 infected C3H/HeN mouse assessed as induction of hunched posture at 5 mg/kg/day, ip BID for 4 days; assay type: organism-based; set-up: route intraperitoneal; settings: in vivo, 96 h
Plasma [17] = experiment: Stability in mouse plasma assessed as parent compound remaining after 3 hrs; assay type: ADME, cell-free
CYP2D6 = CYP2D6 (Homo sapiens, UniProt P10635); experiment: Inhibition of human CYP2D6 at 10 uM; assay type: ADME
[18] = molecular target: Androgen receptor (Rattus norvegicus) (UniProt P15207); experiment: Displacement of [3H]mibolerone from rat androgen receptor at 10 uM
Rattus norvegicus [19] = species: Rattus norvegicus; experiment: Displacement of [125I]triiodothyronine from rat thyroid hormone receptor 10 uM
[20] = test system: Venezuelan equine encephalitis virus; experiment: Antiviral activity against Venezuelan equine encephalitis virus TrD infected in Vero 76 cells assessed as reduction in viral titer at 1 uM by crystal violet staining based microplaque assay relative to untreated control; assay type: functional
[21] = molecular target: Adenosine receptor A3 (Homo sapiens) (UniProt P0DMS8); experiment: Displacement of [125I]AB-MECA from human adenosine A3 receptor at 10 uM
Adenosine receptor A3 (Homo sapiens), sequence (P0DMS8 whole entry): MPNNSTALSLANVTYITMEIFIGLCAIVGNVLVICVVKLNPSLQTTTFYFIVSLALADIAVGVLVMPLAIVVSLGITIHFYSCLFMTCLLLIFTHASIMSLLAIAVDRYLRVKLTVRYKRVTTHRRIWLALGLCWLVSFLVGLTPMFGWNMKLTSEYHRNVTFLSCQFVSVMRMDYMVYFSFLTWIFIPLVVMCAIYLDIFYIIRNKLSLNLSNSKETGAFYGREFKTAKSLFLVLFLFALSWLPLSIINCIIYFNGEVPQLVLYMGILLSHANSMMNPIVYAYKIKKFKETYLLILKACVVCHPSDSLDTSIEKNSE

[22] = Drug concentration in C57BL/6 mouse brain at 5 mg/kg, ip administered as single dose measured after 120 mins by LC/MS analysis based RACE assay; assay type: ADME, organism-based; set-up: dose 5 mg/kg, route intraperitoneal; settings: read-out: Drug uptake
In short: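 Brain tissue taken at the terminal 120 min point after one intraperitoneal dose (1, 5 or 10 mg/kg) in C57BL/6 mice, 3 per group, with a vehicle cohort. Drug level measured by LC/MS, averaging two injections per sample; reported as mean ± standard deviation, μM.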

[23] = test system: Venezuelan equine encephalitis virus; experiment: Antiviral activity against Venezuelan equine encephalitis virus TC83 infected in C3H/HeN mouse assessed as mouse survival at […], ip BID for 4 days dosed 4 hrs before viral infection (reference value: 14%); assay type: functional; settings: route intraperitoneal
[24] = Plasma concentration in C57BL/6 mouse at 5 mg/kg, ip administered as single dose measured after 120 mins by LC/MS analysis based RACE assay; assay type: ADME, organism-based; set-up: dose 5 mg/kg, route intraperitoneal; in short: as §1
CYP2C9 = CYP2C9 (Homo sapiens, UniProt P11712); experiment: Inhibition of human CYP2C9 at 10 uM; assay type: ADME
[25] = molecular target: T1, Glutamate NMDA receptor (Rattus norvegicus); experiment: Displacement of [3H]MDL 105,519 from rat NMDA receptor glycine binding site binding site at 10 uM; assay type: protein-complex assay
[26] = molecular target: Muscarinic acetylcholine receptor M2 (Homo sapiens) (UniProt P08172); experiment: Displacement of [3H]N-Methylscopolamine from human muscarinic M2 receptor at 10 uM
Muscarinic acetylcholine receptor M2 (Homo sapiens), sequence (P08172 whole entry): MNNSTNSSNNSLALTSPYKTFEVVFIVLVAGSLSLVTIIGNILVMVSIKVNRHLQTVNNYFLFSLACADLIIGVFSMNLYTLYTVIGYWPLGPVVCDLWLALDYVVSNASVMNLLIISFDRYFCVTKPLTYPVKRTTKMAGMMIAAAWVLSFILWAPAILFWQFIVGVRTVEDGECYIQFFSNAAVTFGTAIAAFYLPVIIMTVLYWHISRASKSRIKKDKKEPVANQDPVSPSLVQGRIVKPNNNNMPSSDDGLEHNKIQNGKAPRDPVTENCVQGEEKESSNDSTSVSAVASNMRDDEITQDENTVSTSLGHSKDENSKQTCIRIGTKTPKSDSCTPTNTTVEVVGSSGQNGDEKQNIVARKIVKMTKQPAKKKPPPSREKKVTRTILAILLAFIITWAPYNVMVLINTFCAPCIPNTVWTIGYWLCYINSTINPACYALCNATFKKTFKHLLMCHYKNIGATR

[27] = molecular target: Alpha-1D adrenergic receptor (Homo sapiens) (UniProt P25100); experiment: Displacement of [3H]prazosin from human adrenergic alpha1D receptor at 10 uM
Alpha-1D adrenergic receptor (Homo sapiens), sequence (P25100 whole entry): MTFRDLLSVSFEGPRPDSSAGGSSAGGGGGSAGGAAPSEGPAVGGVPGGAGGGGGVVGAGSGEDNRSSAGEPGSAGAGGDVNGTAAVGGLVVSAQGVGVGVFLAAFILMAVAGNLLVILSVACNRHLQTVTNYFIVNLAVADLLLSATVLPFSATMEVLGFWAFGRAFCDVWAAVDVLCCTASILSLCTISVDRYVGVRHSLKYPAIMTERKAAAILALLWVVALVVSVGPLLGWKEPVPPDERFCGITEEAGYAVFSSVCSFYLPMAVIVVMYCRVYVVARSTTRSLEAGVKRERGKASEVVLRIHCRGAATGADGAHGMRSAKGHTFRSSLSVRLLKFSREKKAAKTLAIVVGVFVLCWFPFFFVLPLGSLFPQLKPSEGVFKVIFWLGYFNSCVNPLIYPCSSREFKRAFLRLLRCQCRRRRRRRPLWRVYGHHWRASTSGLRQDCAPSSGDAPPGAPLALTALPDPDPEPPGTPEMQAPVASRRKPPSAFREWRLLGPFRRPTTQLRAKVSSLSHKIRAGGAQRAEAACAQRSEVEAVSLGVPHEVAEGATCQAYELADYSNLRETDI

Mus musculus [28] = experiment: Toxicity in Venezuelan equine encephalitis virus TC83 infected C3H/HeN mouse assessed as body weight loss at 5 mg/kg/day, ip BID for 4 days; assay type: organism-based; set-up: route intraperitoneal; settings: in vivo, 96 h
Oryctolagus cuniculus = species: Oryctolagus cuniculus; experiment: Displacement of [3H]alpha,beta-methylene-ATP from rabbit P2X channel at 10 uM
[29] = molecular target: Neuropeptide Y receptor type 2 (Homo sapiens) (UniProt P49146); experiment: Displacement of [125I]Peptide YY from human neuropeptide Y Y2 receptor at 10 uM
Neuropeptide Y receptor type 2 (Homo sapiens), sequence (P49146 whole entry): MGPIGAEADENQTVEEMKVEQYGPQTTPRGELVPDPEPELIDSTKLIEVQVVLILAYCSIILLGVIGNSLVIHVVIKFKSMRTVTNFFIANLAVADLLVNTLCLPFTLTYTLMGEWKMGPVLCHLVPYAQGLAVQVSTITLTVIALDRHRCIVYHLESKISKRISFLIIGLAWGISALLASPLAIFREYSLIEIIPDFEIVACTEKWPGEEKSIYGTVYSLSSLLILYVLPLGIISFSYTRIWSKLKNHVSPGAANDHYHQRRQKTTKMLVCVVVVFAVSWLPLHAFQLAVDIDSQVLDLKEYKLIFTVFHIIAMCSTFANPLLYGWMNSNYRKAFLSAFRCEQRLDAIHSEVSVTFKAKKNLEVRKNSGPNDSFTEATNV

Cricetinae = experiment: Displacement of [3H]glyburide from hamster KATP channel at 10 uM
[30] = molecular target: Cysteinyl leukotriene receptor 1 (Homo sapiens) (UniProt Q9Y271); experiment: Displacement of [3H]LTD4 from human CysLT1 receptor at 10 uM
Cysteinyl leukotriene receptor 1 (Homo sapiens), sequence (Q9Y271 whole entry): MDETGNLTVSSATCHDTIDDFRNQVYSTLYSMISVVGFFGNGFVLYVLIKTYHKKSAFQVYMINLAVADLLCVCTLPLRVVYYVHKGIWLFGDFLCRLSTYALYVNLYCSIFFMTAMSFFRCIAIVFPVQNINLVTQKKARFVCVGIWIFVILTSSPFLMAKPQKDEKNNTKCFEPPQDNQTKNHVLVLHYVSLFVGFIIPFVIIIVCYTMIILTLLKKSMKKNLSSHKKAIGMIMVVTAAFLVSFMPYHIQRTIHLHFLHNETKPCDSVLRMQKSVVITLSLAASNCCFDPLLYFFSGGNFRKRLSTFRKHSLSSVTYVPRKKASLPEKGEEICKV

Epidermal growth factor receptor (Homo sapiens), sequence (P00533 whole entry): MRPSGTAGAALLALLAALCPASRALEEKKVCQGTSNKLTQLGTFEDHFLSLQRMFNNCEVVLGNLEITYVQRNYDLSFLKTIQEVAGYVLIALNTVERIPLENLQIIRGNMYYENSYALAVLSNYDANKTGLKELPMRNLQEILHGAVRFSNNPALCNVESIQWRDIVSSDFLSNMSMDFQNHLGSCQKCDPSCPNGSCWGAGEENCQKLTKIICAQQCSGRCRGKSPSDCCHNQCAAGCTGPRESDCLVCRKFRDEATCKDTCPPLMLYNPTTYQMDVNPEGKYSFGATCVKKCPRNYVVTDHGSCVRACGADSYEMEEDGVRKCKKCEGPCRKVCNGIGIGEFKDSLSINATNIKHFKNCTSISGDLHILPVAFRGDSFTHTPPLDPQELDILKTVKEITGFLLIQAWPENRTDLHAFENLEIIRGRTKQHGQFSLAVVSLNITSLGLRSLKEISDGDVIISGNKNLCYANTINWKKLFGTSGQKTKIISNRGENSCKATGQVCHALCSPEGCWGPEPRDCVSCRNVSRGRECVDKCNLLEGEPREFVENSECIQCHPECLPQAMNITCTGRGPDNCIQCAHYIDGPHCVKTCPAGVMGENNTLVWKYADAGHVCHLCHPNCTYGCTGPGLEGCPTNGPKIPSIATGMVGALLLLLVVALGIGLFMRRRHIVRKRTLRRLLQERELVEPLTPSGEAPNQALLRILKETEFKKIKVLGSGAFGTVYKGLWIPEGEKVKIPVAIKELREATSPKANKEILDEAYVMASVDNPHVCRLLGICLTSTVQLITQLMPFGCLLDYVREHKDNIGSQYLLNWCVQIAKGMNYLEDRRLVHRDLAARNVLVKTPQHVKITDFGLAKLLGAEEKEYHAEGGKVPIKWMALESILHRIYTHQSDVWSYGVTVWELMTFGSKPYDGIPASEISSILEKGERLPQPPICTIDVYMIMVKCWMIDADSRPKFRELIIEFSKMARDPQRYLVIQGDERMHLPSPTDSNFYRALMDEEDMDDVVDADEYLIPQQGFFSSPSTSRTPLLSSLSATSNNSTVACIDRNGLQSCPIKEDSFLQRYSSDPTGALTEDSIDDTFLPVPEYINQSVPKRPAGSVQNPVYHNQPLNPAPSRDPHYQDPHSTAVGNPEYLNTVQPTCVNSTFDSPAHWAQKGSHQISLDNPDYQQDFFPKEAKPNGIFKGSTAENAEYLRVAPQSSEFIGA

## CN1CCN(C)/C(=N/c2ccc([N+](=O)[O-])cc2C(=O)Nc2ccccc2)C1
[1]
  inhibition: -2.63%
[2]
  inhibition: 9.28%
Rattus norvegicus [3]
  inhibition: 9.27%
[4]
  concentration at 20 min: 1450 nM
Rattus norvegicus [5]
  inhibition: 22.3%
[6]
  inhibition: Active
[7]
  inhibition: 20.4%
[8]
  inhibition: 10%
[9]
  inhibition: 7.04%
[10]
  inhibition: 6.39%
[11]
  inhibition: 2.12%
[12]
  inhibition: 0.62%
[13]
  EC50: 30 nM
[14]
  inhibition: 25.4%
Plasma [15]
  PPB: 85%
Mus musculus [16]
  Activity: Non-toxic
Plasma [17]
  Stability: 65.4%
CYP2D6
  inhibition at 10 µM: 28%
[18]
  inhibition: 1.1%
Rattus norvegicus [19]
  inhibition: 1.61%
[20]
  inhibition: Active
[21]
  inhibition: 26.7%
[22]
  concentration at 2 h: 210 nM
[23]
  survival at […]: 127%
[24]
  concentration at 2 h: 290 nM
CYP2C9
  inhibition at 10 µM: 7%
[25]
  inhibition: 12.9%
[26]
  inhibition: 2.1%
[27]
  inhibition: -7.82%
Mus musculus [28]
  Activity: Non-toxic
Oryctolagus cuniculus
  inhibition: 14.2%
[29]
  inhibition: -6.1%
Cricetinae
  inhibition: 4.77%
[30]
  inhibition: 10.9%
